Sampled rows, rich in hits. Any-hit rate of the full collection: about 2.5%.
ABHD4 inh: ABHD4 (mouse) inhibition, primary FP screen; purified mABHD4, FP-Rh probe fluorescence polarization; inhibition, % at 8.92 µM; hit rate 0.54% among 370,000; Q8VD66;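 active = inhibition exceeding the mean over every tested compound plus 3 SD, cut at about 30% in these data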;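 also: 0% = plate median of compound wells and 100% = S159A mutant with DMSO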
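Doses – 8.92 µM, single dose · Material – wild-type mouse ABHD4 protein · Replication – single well per compound (singlicate) · Measure – percent inhibition of probe binding, normalized to plate controls · Schedule – 45 min compound pre-incubation plus 60 min probe step, 25 °C · Detection – fluorescence polarization with parallel and perpendicular emission, 525/598 nm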
HTRA1 inhibitor: inhibitors of human serine peptidase HTRA1 | hit rate 0.5% among 340,000 | AID 504803 | inhibition, % at 5.96 µM | Q92743 | recombinant HTRA1, FP-rhodamine activity-based probe, fluorescence polarization; in the data active = inhibition above about 36%;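 also: 0% = enzyme with DMSO and 100% = wells lacking enzyme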
Target sequence (Q92743 whole entry, looked up): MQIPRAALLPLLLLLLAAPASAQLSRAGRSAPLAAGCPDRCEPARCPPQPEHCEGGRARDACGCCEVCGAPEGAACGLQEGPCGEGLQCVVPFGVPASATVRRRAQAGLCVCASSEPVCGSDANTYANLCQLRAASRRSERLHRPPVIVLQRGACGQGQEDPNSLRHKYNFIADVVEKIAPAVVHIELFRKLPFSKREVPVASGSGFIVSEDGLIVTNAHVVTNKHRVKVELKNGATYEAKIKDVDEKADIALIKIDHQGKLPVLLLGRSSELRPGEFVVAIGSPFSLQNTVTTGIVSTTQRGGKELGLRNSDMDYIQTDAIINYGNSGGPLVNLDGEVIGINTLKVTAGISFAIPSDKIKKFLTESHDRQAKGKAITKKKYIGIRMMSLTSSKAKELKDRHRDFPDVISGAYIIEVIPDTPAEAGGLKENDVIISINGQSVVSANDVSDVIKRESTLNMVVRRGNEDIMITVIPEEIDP
SIAE inh: human SIAE inhibition, primary screen; Q9HAT2; SIAE FP-Rh probe binding, fluorescence polarization; inhibition, % at 9.66 µM; hit rate 0.69% among 370,000;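 active = inhibition above a cutoff: mean of compounds within the control limits plus 3 SD of those, cut at about 17% in these data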;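 also: 0% = plate median of compound wells and 100% = probe without SIAE protein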
rCAG RNA binder: binds r(CAG) RNA repeats. inhibition, % at 3 µM. r(CAG) RNA repeat, TO-PRO-1 dye displacement fluorescence. hit rate 1.3% among 370,000;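 active = inhibition above the plate cutoff, the mean of all test compounds on that plate plus 3 SD, cut at about 35% in these data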;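 also: 0% = DMSO alone and 100% = 100 µM mitoxantrone as full dye displacement; higher means more dye released from RNA so lower well fluorescence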
TCR-CD3 inh: blocks the human TCR-CD3 interaction; hit rate 0.37% among 360,000; TAMRA-labeled TCR probe fluorescence, biochemical; inhibition, % at 9.4 µM; AID 651800;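 also: recombinant mutant TCR 2C K166C tagged with TAMRA read by polarization; 0% = receptor in buffer alone and 100% = receptor with positive control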
BSA probe FL: counter-screen for TCR-CD3 interaction inhibitors: BSA probe; shares compounds with TCR-CD3 inh; TAMRA-labeled BSA probe fluorescence counterscreen; inhibition, % at 9.4 µM; hit rate 10% among 1,200; AID 652035; in the data active = inhibition above about 23%;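 also: 0% = buffer low control and 100% = reference high control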
TCR-CD3 conf: confirmation of human TCR-CD3 interaction inhibitors. shares compounds with TCR-CD3 inh. TAMRA-labeled TCR probe fluorescence binding assay. hit rate 48% among 1,200. inhibition, % at 9.4 µM
rCAG binder conf: r(CAG) RNA repeat binding, confirmation | shares compounds with rCAG RNA binder | TO-PRO-1 dye displacement fluorescence | inhibition, % at 3 µM | hit rate 70% among 4,300;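 active = inhibition above a per-plate cutoff, the mean inhibition of sample wells plus 3 SD, cut at about 35% in these data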;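 also: loss of TO-PRO-1 fluorescence as compound displaces dye from 1x1 AA loop RNA; 0% = DMSO only wells and 100% = 100 µM mitoxantrone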
DNA CAG counter: DNA CAG dye complex inhibition counter-screen | shares compounds with rCAG RNA binder | d(CAG) DNA oligo TO-PRO-1 dye displacement, fluorescence | AID 652068 | hit rate 94% among 4,300 | inhibition, % at 3 µM;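 active = inhibition above its plate's cutoff, the mean test-well inhibition plus 3 SD, cut at about 4.8% in these data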;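 also: 0% = DNA dye mix with DMSO and 100% = 100 µM mitoxantrone; hits displace the dye from DNA and so lower well fluorescence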
ABHD4 confirm: ABHD4 (mouse) inhibition, FP confirmation; shares compounds with ABHD4 inh; purified mABHD4, FP-Rh probe fluorescence polarization; inhibition, % at 8.92 µM; hit rate 55% among 1,800; AID 720658;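 active = mean inhibition across replicates above the hit cutoff set in the primary screen, cut at about 30% in these data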;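 also: 0% = wild-type ABHD4 with DMSO and 100% = catalytically dead S159A mutant with DMSO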
SIAE confirm: human SIAE inhibition, confirmation; shares compounds with SIAE inh; SIAE FP-Rh activity-based probe, fluorescence polarization; inhibition, % at 9.66 µM; hit rate 13% among 2,300; AID 1117263;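 active = mean inhibition of the replicates above the hit cutoff set in the primary screen, cut at about 17% in these data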;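 also: 0% = SIAE with DMSO and probe and 100% = probe without SIAE; inhibitors lower polarization as more probe stays unbound to SIAE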
* = called active by the depositor; . = no result shown. Rule as the data show it, unless noted: active = inhibition above about 19%; inactive = the rest.

SMILES	ABHD4 inh	HTRA1 inhibitor	SIAE inh	rCAG RNA binder	TCR-CD3 inh	rCAG binder conf	DNA CAG counter	others
O=C(Nc1nnc(C(F)(F)F)s1)c1cccnc1	1	-2	-2	2	6	.	.
COc1cccc(C2c3[nH]c4ccccc4c3C[C@H]3C(=O)N(c4ccccc4C(=O)NCCCN4CCOCC4)C(=O)N23)c1 (stereo partly specified)	0	-6	1	0	5	.	.
Cc1sc(NC(=O)CN2CCCC2)nc1-c1ccc2c(c1)CCN2C(=O)c1cccc(F)c1	13	-12	2	6	-11	.	.
Cc1oc(-c2ccccc2)nc1C(=O)OCC(=O)NCc1ccc(F)cc1	-3	-3	5	4	5	.	.
O=C(Cc1ccccc1)NNC(=S)NC(=O)c1cccnc1	1	.	17*	2	27*	.	.	BSA probe FL=-6;TCR-CD3 conf=21*;SIAE confirm=2
Cc1c(CC(=O)N[C@@H](C)C(=O)O)c(=O)oc2cc3occ(-c4ccccc4)c3cc12	1	7	-3	31	1	.	.
Cc1cc(C(=O)N/N=C/c2cc(Cl)cc([N+](=O)[O-])c2O)c2ccccc2n1	32*	7	7	56*	36*	53*	16*	BSA probe FL=-13;TCR-CD3 conf=39*;ABHD4 confirm=37*
COC(=O)c1ccc2c(c1)SC1=C(CCCC1=O)N2	35*	28	19*	-12	37*	.	.	BSA probe FL=76*;TCR-CD3 conf=57*;ABHD4 confirm=32*;SIAE confirm=23*
O=C(NC(=S)NCc1ccccc1)c1cccnc1	1	-4	-2	1	1	.	.
COc1ccc(OC)c(S(=O)(=O)NCC(c2ccc(F)cc2)N2CCN(C)CC2)c1 (stereo unspecified)	0	3	0	-8	1	.	.
COc1ccc(C(=O)C(=NN)c2ccccc2)cc1	3	-6	-5	2	1	.	.
Cn1c(=O)c2c(-c3ccccc3)n(-c3ccc(N)cc3)cc2n(C)c1=O	58*	.	22*	29	29*	.	.	BSA probe FL=14;TCR-CD3 conf=16;ABHD4 confirm=26;SIAE confirm=13
Cc1ccc(S(=O)(=O)NCC(=O)NCC(=O)N2CCC(C)CC2)cc1	2	3	-2	-3	9	.	.
CN1CCc2c(c3ccccc3n2Cc2ccccc2)C1	-7	-3	7	2	-7	.	.	BSA probe FL=2;TCR-CD3 conf=3
COc1ccc([N+](=O)[O-])cc1NC(=O)C(C)c1ccccc1 (stereo unspecified)	-1	-8	1	2	0	.	.
O=C1CCC(=O)c2ccc3c4c(ccc1c24)CC3	28	1	19*	49*	34*	4	3	BSA probe FL=-5;TCR-CD3 conf=2;SIAE confirm=-6
Nc1ccc(N=Nc2ccccc2O)c(N)c1	39*	.	8	9	21*	.	.	BSA probe FL=-11;TCR-CD3 conf=8;ABHD4 confirm=40*
CCN(CC)CC(=O)NC1CC(C)(C)Cc2c1cnn2-c1ccc(F)cc1 (stereo unspecified)	2	7	-8	-11	1	.	.
O=C(NCCN1CCOCC1)c1ccc2c(c1)N(Cc1ccc(F)cc1)C(=O)c1ccccc1S2(=O)=O	-2	1	8	1	2	.	.
Cc1cccc(Nc2nc(-c3ccc(F)c(C)c3)cs2)n1	15	-2	-2	8	0	.	.
Cc1ccc(S(=O)(=O)c2cc(OC(=O)c3ccco3)ccc2OC(=O)c2ccco2)cc1	-11	12	-4	8	0	.	.
Oc1ccccc1-c1nc2c3ccccc3c3ccccc3c2[nH]1	-19	-21	27*	56*	4	39*	29*	SIAE confirm=-2
Cc1nc(S/C(=C\c2ccc(-c3ccc(C(=O)O)c(Cl)c3)o2)C(=O)O)n[nH]1	39*	6	4	36*	65*	50*	16*	BSA probe FL=2;TCR-CD3 conf=67*;ABHD4 confirm=54*
CCC(CNc1cc(OC)cc2cccnc12)NC1CCCCC1 (stereo unspecified)	89*	21	48*	3	126*	.	.	BSA probe FL=17;TCR-CD3 conf=14;ABHD4 confirm=26;SIAE confirm=12

Screening data from PubChem BioAssay.
